Experimental data as given in ChEMBL document CHEMBL5653622 (Oncotarget, 2016).
pIC50: −log10 of the molar value. Active and inactive are the calls of the source. The calls are words filed in the database; no cut-off is given here.

Key:
[1] = Tmax in BALB/C mouse plasma at 10 mg/kg, iv by LC/MS-MS analysis; format: ADME, organism-based
[2] = molecular target: T1, Ribosomal protein S6 kinase alpha-1 (Homo sapiens, UniProt Q15418); assay: Inhibition of human RSK1 assessed as remaining activity at 10 uM in presence of ATP by radiometric kinase assay relative to control
[3] = molecular target: Mitogen-activated protein kinase 9 (Homo sapiens) (UniProt P45984); assay: Inhibition of human JNK2 assessed as remaining activity at 10 uM in presence of ATP by radiometric kinase assay relative to control
[4] = molecular target: Mitogen-activated protein kinase 11 (Homo sapiens) (UniProt Q15759); assay: Inhibition of human p38b MAPK assessed as remaining activity at 10 uM in presence of ATP by radiometric kinase assay relative to control
[5] = molecular target: MAP kinase-activated protein kinase 5 (Homo sapiens) (UniProt Q8IW41); assay: Inhibition of human PRAK assessed as remaining activity at 10 uM in presence of ATP by radiometric kinase assay relative to control
[6] = molecular target: MAP/microtubule affinity-regulating kinase 3 (Homo sapiens, UniProt P27448); assay: Inhibition of human MARK3 assessed as remaining activity at 10 uM in presence of ATP by radiometric kinase assay relative to control
[7] = molecular target: Dual specificity tyrosine-phosphorylation-regulated kinase 3 (Homo sapiens) (UniProt O43781); assay: Inhibition of human DYRK3 assessed as remaining activity at 10 uM in presence of ATP by radiometric kinase assay relative to control
[8] = molecular target: Inhibitor of nuclear factor kappa-B kinase subunit beta (Homo sapiens) (UniProt O14920); assay: Inhibition of human IKKb assessed as remaining activity at 10 uM in presence of ATP by radiometric kinase assay relative to control
[9] = molecular target: Serine/threonine-protein kinase TBK1 (Homo sapiens) (UniProt Q9UHD2); assay: Inhibition of human TBK1 assessed as remaining activity at 10 uM in presence of ATP by radiometric kinase assay relative to control
[10] = molecular target: Dual specificity protein kinase CLK2 (Homo sapiens, UniProt P49760); assay: Inhibition of human CLK2 assessed as remaining activity at 10 uM in presence of ATP by radiometric kinase assay relative to control
[11] = molecular target: Serine/threonine-protein kinase PAK 2 (Homo sapiens) (UniProt Q13177); assay: Inhibition of human PAK2 assessed as remaining activity at 10 uM in presence of ATP by radiometric kinase assay relative to control
[12] = molecular target: Serine/threonine-protein kinase PAK 4 (Homo sapiens) (UniProt O96013); assay: Inhibition of human PAK4 assessed as remaining activity at 10 uM in presence of ATP by radiometric kinase assay relative to control
[13] = molecular target: Mitogen-activated protein kinase kinase kinase 9 (Homo sapiens) (UniProt P80192); assay: Inhibition of human MLK1 assessed as remaining activity at 10 uM in presence of ATP by radiometric kinase assay relative to control
[14] = molecular target: Tyrosine-protein kinase Yes (Homo sapiens) (UniProt P07947); assay: Inhibition of human YES1 assessed as remaining activity at 10 uM in presence of ATP by radiometric kinase assay relative to control
[15] = molecular target: Tyrosine-protein kinase BTK (Homo sapiens) (UniProt Q06187); assay: Inhibition of human BTK assessed as remaining activity at 10 uM in presence of ATP by radiometric kinase assay relative to control
[16] = molecular target: Ephrin type-B receptor 3 (Homo sapiens) (UniProt P54753); assay: Inhibition of human EPH-B3 assessed as remaining activity at 10 uM in presence of ATP by radiometric kinase assay relative to control
[17] = molecular target: Insulin receptor (Homo sapiens) (UniProt P06213); assay: Inhibition of human IR assessed as remaining activity at 10 uM in presence of ATP by radiometric kinase assay relative to control
[18] = molecular target: Proto-oncogene tyrosine-protein kinase Src (Homo sapiens) (UniProt P12931); assay: Inhibition of human Src assessed as remaining activity at 10 uM in presence of ATP by radiometric kinase assay relative to control
[19] = molecular target: T1, Ribosomal protein S6 kinase alpha-1; assay: Inhibition of human RSK1 at 10 uM in presence of ATP by radiometric kinase assay relative to control
[20] = molecular target: Phosphorylase b kinase gamma catalytic chain, skeletal muscle/heart isoform (Homo sapiens, UniProt Q16816); assay: Inhibition of PHKG1 (unknown origin) by FRET based Z-LYTE kinase assay
HT-29 [21] = assay: Induction of cell cycle arrest in human HT-29 cells assessed as accumulation of cells at S phase at 0.5 uM incubated for 24 hrs by BrdU and PI staining based flow cytometry analysis; format: functional
How it was run: (§1)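 HT29 cells exposed for 24h, stained with bromodeoxyuridine and propidium iodide, and cell-cycle distribution measured by flow cytometry.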

HT-29 [22] = assay: Induction of cell cycle arrest in human HT-29 cells assessed as decrease in accumulation of cells at G0/G1 phase at 1 to 5 uM incubated for 24 hrs by BrdU and PI staining based flow cytometry analysis; format: functional; conditions: dose 1-5 µM; how it was run: as §1
SW-620 = assay: Induction of apoptosis in human SW620 cells assessed as increased in cleaved PARP in presence of gemcitabine by Western blotting analysis; format: functional, cell-based
[23] = AUC (0 to t) in BALB/C mouse spleen at 10 mg/kg, iv by LC/MS-MS analysis; format: ADME, organism-based
[24] = Half life in BALB/C mouse plasma at 10 mg/kg, po by LC/MS-MS analysis; format: ADME, organism-based
How it was run: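 Female BALB/c mice received a single bolus of 10mg/kg, either i.v. or p.o. The oral vehicle was DPTW (10% DMSO, 20% PEG400, 5% Tween 80, 65% water). Plasma and spleen homogenates were extracted with methanol containing internal standards. Drug levels were measured by LC/MS-MS, and pharmacokinetic parameters were calculated from the concentration-time profiles.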

Mus musculus = assay: In vivo inhibition of CHK1 in CRTac:Ncr-Fox1 mouse xenografted with human HT-29 cells assessed as reduction of phosphorylation of CHK1 on S296 at 100 mg/kg, po administered for 24 hrs by Western blotting analysis; format: functional, organism-based
How it was run: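 HT29 s.c. xenografts in female athymic nude mice. Single gemcitabine dose 100mg/kg i.v. on day 0, then one inhibitor dose 50 or 100mg/kg p.o. (DPTW vehicle) 24h later. Tumors taken 24h after the last dose, western blotted, and signals quantified by normalizing to GAPDH.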

[25] = Toxicity in CRTac:Ncr-Fox1 mouse xenografted with human HT-29 cells assessed as body weight at 12.5 mg/kg, po administered for 16 days in presence of gemcitabine relative to control; format: organism-based; conditions: in vivo, 384 h, time 16 day
[26] = Toxicity in Emu-Myc driven transgenic mouse transplant model of B-cell lymphoma assessed as reduction in weight of thymus at 150 mg/kg, po administered for 9 days; format: organism-based; conditions: in vivo, 216 h, time 9 day
[27] = molecular target: Serine/threonine-protein kinase D1 (Homo sapiens, UniProt Q15139); assay: Inhibition of PRKD1 (unknown origin) by 33P radiometric kinase assay

T1 sequence (Q15418 whole entry): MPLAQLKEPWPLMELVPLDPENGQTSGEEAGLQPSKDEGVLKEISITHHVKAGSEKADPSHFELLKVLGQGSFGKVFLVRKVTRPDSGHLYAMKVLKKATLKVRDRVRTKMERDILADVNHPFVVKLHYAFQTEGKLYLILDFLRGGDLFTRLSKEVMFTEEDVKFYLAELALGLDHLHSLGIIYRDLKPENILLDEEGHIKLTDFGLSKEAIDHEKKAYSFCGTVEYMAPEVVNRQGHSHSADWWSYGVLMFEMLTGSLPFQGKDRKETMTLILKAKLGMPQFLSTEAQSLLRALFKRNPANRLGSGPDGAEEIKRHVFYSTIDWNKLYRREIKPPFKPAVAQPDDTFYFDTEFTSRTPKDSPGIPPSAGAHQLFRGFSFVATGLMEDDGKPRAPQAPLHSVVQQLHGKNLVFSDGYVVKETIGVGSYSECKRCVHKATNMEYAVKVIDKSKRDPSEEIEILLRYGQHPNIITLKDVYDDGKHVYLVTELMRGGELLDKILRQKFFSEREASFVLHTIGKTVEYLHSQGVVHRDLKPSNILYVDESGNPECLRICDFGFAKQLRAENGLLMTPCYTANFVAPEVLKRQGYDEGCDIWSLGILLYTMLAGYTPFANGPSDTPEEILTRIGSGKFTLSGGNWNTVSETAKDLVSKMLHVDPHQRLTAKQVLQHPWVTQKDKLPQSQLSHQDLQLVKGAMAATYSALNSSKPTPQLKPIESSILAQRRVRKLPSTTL
Chain of Mitogen-activated protein kinase kinase kinase 9 (Homo sapiens) (P80192 whole entry, looked up): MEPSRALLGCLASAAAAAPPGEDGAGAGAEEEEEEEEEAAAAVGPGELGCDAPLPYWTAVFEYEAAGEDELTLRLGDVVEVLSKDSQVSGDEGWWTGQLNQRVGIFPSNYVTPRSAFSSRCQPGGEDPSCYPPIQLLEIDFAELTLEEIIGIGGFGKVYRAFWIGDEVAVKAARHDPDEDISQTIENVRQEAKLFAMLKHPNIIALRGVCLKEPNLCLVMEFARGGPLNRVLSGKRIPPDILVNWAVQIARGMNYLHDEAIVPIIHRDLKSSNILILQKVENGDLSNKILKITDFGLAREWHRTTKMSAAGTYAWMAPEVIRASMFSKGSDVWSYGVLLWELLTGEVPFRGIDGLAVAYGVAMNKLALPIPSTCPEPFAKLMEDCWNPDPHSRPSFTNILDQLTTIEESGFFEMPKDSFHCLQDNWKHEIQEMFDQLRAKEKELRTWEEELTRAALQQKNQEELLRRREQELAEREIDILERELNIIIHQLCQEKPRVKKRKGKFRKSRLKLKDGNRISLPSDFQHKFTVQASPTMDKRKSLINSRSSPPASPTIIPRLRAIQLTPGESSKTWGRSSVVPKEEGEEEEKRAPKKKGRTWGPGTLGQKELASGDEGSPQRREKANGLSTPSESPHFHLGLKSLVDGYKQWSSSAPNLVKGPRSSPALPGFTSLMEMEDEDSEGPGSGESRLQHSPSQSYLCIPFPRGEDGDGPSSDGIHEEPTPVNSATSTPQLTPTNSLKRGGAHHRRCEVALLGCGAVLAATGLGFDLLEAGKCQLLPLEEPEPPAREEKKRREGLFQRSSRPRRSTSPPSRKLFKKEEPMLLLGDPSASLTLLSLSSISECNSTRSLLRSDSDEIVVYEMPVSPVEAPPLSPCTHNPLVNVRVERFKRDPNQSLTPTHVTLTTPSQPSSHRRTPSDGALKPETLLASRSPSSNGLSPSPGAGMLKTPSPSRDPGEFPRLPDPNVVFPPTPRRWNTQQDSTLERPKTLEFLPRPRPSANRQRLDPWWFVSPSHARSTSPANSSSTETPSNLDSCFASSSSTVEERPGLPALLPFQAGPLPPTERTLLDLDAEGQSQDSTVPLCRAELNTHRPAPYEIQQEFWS
Chain of Tyrosine-protein kinase BTK (Homo sapiens) (Q06187 whole entry): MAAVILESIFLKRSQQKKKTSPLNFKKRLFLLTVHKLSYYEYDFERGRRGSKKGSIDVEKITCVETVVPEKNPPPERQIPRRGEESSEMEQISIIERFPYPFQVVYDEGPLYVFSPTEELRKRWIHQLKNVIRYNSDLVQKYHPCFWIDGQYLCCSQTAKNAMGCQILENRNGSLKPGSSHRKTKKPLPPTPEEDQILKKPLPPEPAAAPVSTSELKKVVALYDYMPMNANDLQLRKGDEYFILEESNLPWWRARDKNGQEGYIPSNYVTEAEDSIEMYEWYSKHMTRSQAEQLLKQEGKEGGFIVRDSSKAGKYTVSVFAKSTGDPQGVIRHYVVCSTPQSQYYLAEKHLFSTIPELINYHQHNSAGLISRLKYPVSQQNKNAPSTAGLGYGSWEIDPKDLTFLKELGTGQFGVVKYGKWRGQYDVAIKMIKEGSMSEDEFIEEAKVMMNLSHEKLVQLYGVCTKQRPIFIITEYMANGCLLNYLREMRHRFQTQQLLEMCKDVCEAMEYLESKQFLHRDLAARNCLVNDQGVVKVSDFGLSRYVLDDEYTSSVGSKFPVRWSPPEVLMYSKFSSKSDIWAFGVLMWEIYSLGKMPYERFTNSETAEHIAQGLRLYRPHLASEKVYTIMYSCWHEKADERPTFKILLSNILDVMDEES
Chain of Mitogen-activated protein kinase 11 (Homo sapiens) (Q15759 whole entry): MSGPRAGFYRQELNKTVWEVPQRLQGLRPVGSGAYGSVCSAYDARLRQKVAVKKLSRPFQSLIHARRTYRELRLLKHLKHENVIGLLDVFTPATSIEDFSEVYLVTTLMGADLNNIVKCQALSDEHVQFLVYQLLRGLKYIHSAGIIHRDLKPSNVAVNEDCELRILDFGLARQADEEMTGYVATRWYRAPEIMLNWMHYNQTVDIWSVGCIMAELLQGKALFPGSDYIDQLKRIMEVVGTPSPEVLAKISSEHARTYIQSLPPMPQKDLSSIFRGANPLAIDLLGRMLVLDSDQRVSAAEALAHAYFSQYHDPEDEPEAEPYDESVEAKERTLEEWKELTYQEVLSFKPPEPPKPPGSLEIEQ
Chain of Dual specificity protein kinase CLK2 (P49760 whole entry, looked up): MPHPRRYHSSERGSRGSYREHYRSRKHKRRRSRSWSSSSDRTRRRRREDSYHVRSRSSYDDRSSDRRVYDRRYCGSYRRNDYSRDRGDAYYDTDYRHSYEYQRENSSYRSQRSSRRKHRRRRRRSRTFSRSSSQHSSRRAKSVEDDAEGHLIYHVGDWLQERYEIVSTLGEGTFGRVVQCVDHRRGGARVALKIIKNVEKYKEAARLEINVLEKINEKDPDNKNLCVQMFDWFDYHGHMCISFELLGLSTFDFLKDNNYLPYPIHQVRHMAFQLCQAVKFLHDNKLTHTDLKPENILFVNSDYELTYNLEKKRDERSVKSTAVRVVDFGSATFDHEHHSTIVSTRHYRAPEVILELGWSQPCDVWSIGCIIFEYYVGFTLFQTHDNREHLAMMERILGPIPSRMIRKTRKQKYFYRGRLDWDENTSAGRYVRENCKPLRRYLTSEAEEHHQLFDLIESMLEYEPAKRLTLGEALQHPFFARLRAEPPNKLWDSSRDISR
Chain of Serine/threonine-protein kinase PAK 4 (Homo sapiens) (O96013 whole entry, looked up): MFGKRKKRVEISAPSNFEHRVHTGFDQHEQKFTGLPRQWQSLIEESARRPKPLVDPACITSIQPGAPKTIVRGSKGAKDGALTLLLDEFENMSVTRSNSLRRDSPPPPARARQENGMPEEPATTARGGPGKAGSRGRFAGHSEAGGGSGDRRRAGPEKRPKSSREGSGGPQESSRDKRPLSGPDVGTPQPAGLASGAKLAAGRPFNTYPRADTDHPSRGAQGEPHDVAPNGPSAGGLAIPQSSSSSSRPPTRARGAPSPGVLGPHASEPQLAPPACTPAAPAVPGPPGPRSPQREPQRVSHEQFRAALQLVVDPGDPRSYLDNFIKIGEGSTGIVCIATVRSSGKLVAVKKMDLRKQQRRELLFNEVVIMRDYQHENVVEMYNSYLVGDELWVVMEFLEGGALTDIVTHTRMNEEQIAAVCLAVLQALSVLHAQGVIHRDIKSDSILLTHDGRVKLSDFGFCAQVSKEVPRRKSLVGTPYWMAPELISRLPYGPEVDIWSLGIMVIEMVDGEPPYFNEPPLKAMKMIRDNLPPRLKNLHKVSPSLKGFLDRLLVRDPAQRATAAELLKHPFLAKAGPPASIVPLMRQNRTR
Chain of Dual specificity tyrosine-phosphorylation-regulated kinase 3 (Homo sapiens) (O43781 whole entry): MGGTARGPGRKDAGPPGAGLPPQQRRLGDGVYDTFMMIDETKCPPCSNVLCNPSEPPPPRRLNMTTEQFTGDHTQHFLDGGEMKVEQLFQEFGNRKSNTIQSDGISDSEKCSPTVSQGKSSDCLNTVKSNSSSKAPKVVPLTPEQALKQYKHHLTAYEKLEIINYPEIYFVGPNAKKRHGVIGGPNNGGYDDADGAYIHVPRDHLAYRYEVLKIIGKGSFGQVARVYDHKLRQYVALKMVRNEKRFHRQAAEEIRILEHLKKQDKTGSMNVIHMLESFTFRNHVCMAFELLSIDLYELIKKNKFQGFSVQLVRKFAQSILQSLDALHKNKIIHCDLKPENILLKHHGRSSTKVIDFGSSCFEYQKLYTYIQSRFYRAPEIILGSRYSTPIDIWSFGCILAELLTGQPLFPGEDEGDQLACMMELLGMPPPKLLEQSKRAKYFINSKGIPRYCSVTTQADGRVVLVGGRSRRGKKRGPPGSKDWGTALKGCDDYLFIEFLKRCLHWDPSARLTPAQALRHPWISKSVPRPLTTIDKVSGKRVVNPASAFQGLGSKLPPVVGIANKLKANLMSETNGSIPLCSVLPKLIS
Chain of Mitogen-activated protein kinase 9 (Homo sapiens) (P45984 whole entry, looked up): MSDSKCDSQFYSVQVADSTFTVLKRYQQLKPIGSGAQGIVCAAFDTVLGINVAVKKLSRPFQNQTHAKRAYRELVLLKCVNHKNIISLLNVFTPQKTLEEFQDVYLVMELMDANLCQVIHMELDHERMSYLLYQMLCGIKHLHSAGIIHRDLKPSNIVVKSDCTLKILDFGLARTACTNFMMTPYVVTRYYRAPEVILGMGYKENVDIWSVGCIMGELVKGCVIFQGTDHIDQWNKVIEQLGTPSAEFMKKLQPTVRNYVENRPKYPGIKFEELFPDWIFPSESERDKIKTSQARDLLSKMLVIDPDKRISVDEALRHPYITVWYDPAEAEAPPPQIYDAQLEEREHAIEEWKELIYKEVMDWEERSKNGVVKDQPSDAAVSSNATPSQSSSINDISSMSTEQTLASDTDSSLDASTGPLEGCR

N#Cc1cnc(Nc2cc(NC[C@H]3CNCCO3)c(C(F)(F)F)cn2)cn1 [SRA-737]
Tmax [1]: 4.98 min | Activity [2]: 7% | Activity [3]: 107% | Activity [4]: 90% | Activity [5]: 71% | Activity [6]: 13% | Activity [7]: 24% | Activity [8]: 91% | Activity [9]: 71% | Activity [10]: 6% | Activity [11]: 96% | Activity [12]: 49% | Activity [13]: 75% | Activity [14]: 65% | Activity [15]: 72% | Activity [16]: 93% | Activity [17]: 102% | Activity [18]: 93% | inhibition [19]: 93% | pIC50 [20]: 5.46 | Activity (HT-29 [21]): Active | Activity (HT-29 [22]): Active | Activity (SW-620): Active | AUC(0-t) [23]: 262 µM·h | half-life [24]: 171 min | Activity (Mus musculus): Active | Activity [25]: 97.5% | Activity [26]: Toxic | pIC50 [27]: 6.53
